Experimental data reported in ChEMBL document CHEMBL1159376, “Potential cancer chemopreventive constituents of the seeds of Dipteryx odorata (tonka bean)” (J Nat Prod, 2003).
pIC50: −log10 of the molar value.

Experiments:
[1] = Growth inhibition of mouse Hepa-1c1c7 cells; format: functional, cell-based
[2] = Chemoprevention index, ratio of IC50 for mouse Hepa-1c1c7 cells to drug level required to double quinone reductase activity in mouse Hepa-1c1c7 cells; format: functional
tissue or blood = settings: Mus musculus, Mammary gland, read-out: INH
[3] = Inhibition of 7,12-dimethylbenz[a]anthracene-induced […] lesions in mouse mammary organ culture model at 10 ug/ml; format: functional; settings: Mammary gland
How it was run: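 Mouse mammary glands in organ culture with 7,12-dimethylbenz[a]anthracene-induced preneoplastic lesions. Samples were tested at 10 µg/mL, with sulforaphane at 1 µg/mL as positive control. The read-out was percent inhibition of lesion formation.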

| Structure (SMILES) | pIC50 [1] | Ratio [2] | inhibition at 1 µg/mL (tissue or blood) [%] | inhibition at 10 µg/mL [3] [%] |
| --- | --- | --- | --- | --- |
| C[S+]([O-])CCCCN=C=S (centres undefined) [SULFORAPHANE] | 4.56 | 7.2 | 83.7 |  |
| O=C1/C(=C/c2ccc(O)c(O)c2)Oc2cc(O)ccc21 [SULFURETIN] | 4.11 | 3.8 |  | 58.5 |
| COc1cc(/C=C2\Oc3cc(O)ccc3C2=O)ccc1O | 4.46 | 5.4 |  | 48.2 |
| O=C(/C=C/c1ccc(O)cc1)c1ccc(O)cc1O [ISOLIQUIRITIGENIN] | 4.56 | 7.2 |  | 76 |
| COc1cc(C2Oc3c(OC)cc(/C=C/C=O)cc3C2CO)ccc1O (racemic) | 4.31 | 3.2 |  |  |
